Assay results collected from several papers.
Compare with care: the assays were run in different laboratories.
Target: Inhibitor of nuclear factor kappa-B kinase subunit alpha (CHUK, Homo sapiens, UniProt O15111)
Residues used in one study (O15111 1-745): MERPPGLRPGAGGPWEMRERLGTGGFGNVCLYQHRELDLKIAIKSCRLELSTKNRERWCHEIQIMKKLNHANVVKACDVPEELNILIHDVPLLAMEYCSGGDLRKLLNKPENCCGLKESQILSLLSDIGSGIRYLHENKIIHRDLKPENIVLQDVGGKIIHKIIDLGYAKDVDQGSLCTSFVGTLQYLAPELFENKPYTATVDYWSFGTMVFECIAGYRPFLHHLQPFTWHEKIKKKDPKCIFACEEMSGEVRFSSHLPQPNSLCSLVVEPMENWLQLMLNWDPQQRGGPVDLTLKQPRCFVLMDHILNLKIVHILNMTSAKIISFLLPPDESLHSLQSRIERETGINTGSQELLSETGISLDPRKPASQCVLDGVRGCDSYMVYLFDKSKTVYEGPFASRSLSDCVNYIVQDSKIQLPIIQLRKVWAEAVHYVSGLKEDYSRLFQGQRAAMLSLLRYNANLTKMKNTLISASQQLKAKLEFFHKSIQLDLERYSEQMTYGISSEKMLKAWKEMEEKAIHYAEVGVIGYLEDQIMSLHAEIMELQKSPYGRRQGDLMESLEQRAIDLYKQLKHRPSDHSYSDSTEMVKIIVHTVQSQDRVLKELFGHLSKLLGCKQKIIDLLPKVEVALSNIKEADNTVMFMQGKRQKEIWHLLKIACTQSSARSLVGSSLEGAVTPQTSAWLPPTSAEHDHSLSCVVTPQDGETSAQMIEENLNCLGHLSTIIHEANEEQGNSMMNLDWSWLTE

CNCc1ccc(-c2cc(-c3nc(-c4ccc(S(=O)(=O)C(C)C)cc4)cnc3N)on2)cc1
inhibition (enzyme activity, inhibitor; 2 µM): 36%

C[C@H](NC(=O)c1cnc2n1[C@](C)(Cc1ccc(C#N)cc1)C(=O)N2c1cc(Cl)c(F)c(Cl)c1)C(=O)NC1(c2ccccn2)CC1
remaining binding (cell-free assay, competition with immobilised ligand; 1 µM): 100%

Cc1ccc(NC(=O)c2ccc(CN3CCN(C)CC3)cc2)cc1Nc1nc(-c2cccnc2)cs1
remaining signal (cell-free assay; 0.5 µM): 96.2%

CSc1nc(C)c(-c2ccnc(Nc3ccc(N4CCOCC4)cc3)c2)[nH]1
inhibition (enzyme activity, inhibitor; 10 µM): 48.8%

CC(=O)C1=C(C)N(c2cccc(C(F)(F)F)c2)C(=O)N[C@@H]1c1ccc(C#N)nc1
remaining binding (cell-free assay, competition with immobilised ligand; 1 µM): 100%

CCN(CC)c1ccc(C2=NNC(=O)CC2C)cc1[N+](=O)[O-] (centres unmarked)
remaining activity (enzyme activity, inhibitor; 10 µM): 109%

CNC(=O)c1cc(Oc2ccc(NC(=O)Nc3ccc(Cl)c(C(F)(F)F)c3)cc2)ccn1
inhibition (enzyme activity, inhibitor; 0.3 µM): -10%

N#CCCc1ccc2c(c1)-c1[nH]c3ccc([N+](=O)[O-])cc3c1CC(=O)N2
remaining signal (cell-free assay; 0.5 µM): 105%

NS(=O)(=O)c1cc(NC(=O)Cc2ccccc2)ccc1Oc1cccc(Cl)c1
remaining binding (cell-free assay, competition with immobilised ligand; 1 µM): 63%

CCCOc1ccc(OC)c(F)c1C(=O)c1ccc(C(=O)N[C@@H]2CNC[C@H]2NC(=O)c2ccc3[nH]ncc3c2)cc1
remaining activity (enzyme activity, inhibitor; 10 µM): 83%

Cc1cc(NC(=O)c2cccc3cc(-c4cccc5[nH]nc(N)c45)ccc23)ccc1F
activity vs control (enzyme activity, inhibitor; 0.1 µM): 127%

Nc1ncnc2occ(-c3ccc(NC(=O)Nc4cc(C(F)(F)F)ccc4F)cc3)c12
remaining activity (enzyme activity, inhibitor; 20 µM): 0%

CCCCNc1ncc2c(-c3ccc(F)cc3)nn(C[C@H]3CC[C@H](N)CC3)c2n1
inhibition (target engagement in cells, inhibitor, chemoproteomics; 20 mM): 4.9%

O=C(Nc1nccs1)C(c1cc(F)ccc1O)N1Cc2ccccc2C1=O (centres unmarked)
inhibition (enzyme activity, inhibitor; 1 µM): 16%

CN(C)c1ncnc(-c2ccc3nc(Nc4cc(CN5CCN(C(=O)CC(F)(F)F)CC5)ccn4)[nH]c3c2)c1Cl
remaining binding (cell-free assay, competition with immobilised ligand; 1 µM): 69%

CCN(CC)CCNC(=O)c1c(C)[nH]c(/C=C2\C(=O)Nc3ccc(F)cc32)c1C
inhibition (enzyme activity, inhibitor; 10 µM): 52%

Cc1cnc(NC2CCOCC2)nc1-n1cnc(C(=O)NC(CN)c2cc(F)cc(Cl)c2)c1 (centres unmarked)
remaining activity (enzyme activity, inhibitor, radiometric; 1 µM): 92%

CN([C@@H]1CCc2c(CC(=O)O)c3cc(S(C)(=O)=O)ccc3n2C1)S(=O)(=O)c1ccc(F)cc1
remaining binding (cell-free assay, competition with immobilised ligand; 1 µM): 100%

Cc1ccc(Nc2nccc(N(C)c3ccc4c(C)n(C)nc4c3)n2)cc1S(N)(=O)=O
remaining signal (cell-free assay, inhibitor; 0.5 µM): 99.4%

CN(C)C(=O)Cn1cc(-c2nc(C3(c4ccc(-c5cnc(N)nc5)cc4)CC3)no2)cn1
remaining binding (cell-free assay, competition with immobilised ligand; 1 µM): 100%

O=C(Nc1cnn(-c2csc(C(=O)NC3COC3)c2)c1)Nc1c(F)cccc1Cl
remaining activity (enzyme activity, inhibitor; 5 µM): 108%

CN(C(=O)c1ccccc1)c1cc(N(C)c2ccc3c(c2)CCc2ccc(C(=O)NCCN4CCOCC4)cc2C3=O)ccc1F
remaining binding (cell-free assay, competition with immobilised ligand; 1 µM): 100%

CC(C)(C)c1nc2c(s1)c1nc(N)ncc1c1ccc(NS(=O)(=O)c3c(F)cccc3F)c(F)c12
remaining activity (enzyme activity, inhibitor, radiometric; 1 µM): 88%
